Results on 13 compounds are retold here after ChEMBL document CHEMBL4765308, “N-alkylpiperidine carbamates as potential anti-Alzheimer's agents” (Eur J Med Chem, 2020).

The target in series [1] is T1, Amine oxidase [flavin-containing] B (Homo sapiens, UniProt P27338).
T1 sequence (P27338 whole entry): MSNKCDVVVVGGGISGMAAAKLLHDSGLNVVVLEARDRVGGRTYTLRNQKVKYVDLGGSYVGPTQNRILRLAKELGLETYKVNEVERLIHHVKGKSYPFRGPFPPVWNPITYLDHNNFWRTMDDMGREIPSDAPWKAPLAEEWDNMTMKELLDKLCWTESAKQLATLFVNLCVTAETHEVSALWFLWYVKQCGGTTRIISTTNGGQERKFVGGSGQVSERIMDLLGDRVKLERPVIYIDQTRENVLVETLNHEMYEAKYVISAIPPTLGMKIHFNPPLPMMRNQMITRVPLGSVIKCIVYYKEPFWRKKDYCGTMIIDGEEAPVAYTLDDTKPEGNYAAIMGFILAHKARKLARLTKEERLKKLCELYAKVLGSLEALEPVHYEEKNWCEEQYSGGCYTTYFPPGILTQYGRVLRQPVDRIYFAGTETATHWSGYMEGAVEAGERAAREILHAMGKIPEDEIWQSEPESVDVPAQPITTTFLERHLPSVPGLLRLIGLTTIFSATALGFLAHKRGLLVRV
Nature of the series: Inhibition of human recombinant microsomal MAO-B expressed in baculovirus-infected BTI-TN-5B1-4 cells assessed as inhibition of H2O2 production using p-tyramine as substrate preincubated for 15 mins followed by substrate addition by Amplex Red reagent based fluorescence analysis. The method, boiled down: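 Recombinant human MAO-A or MAO-B (insect-cell microsomes) preincubated with compound 15 min at 37 °C in 50 mM sodium phosphate, pH 7.4, 0.05% Triton X-114. Reaction started with 1 mM p-tyramine, 250 µM Amplex Red and 2 U/mL HRP (final concentrations). Resorufin fluorescence (ex 530/em 590 nm) followed for 20 min at 37 °C, duplicates. Blank-corrected residual activity; IC50 from a four-parameter Hill fit.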

Series [2] deals with T2, Acetylcholinesterase (Homo sapiens, UniProt P22303). Nature of the series: Inhibition of human AChE using acetylthiocholine iodide as substrate preincubated with enzyme for 30 mins followed by substrate addition by Ellman's method. A general note: In Ellman's method for cholinesterases, released thiocholine reacts with DTNB.
The target in series [3] is T3, Cholinesterase (Homo sapiens, UniProt P06276). Nature of the series: Inhibition of human BuchE using butyrylthiocholine iodide as substrate preincubated for 30 mins followed by substrate addition by Ellman's method.
Series [4] is filed under the species Homo sapiens. Nature of the series: Inhibition of HFIP-pretreated human amyloid beta (1 to 42) self aggregation at 10 uM incubated for 36 to 48 hrs by thioflavin-T based fluorescence method relative to control. The note with it: time 36-48 hrs. The method, boiled down:
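HFIP-pretreated Aβ1-42 (1.5 µM) incubated with compound (10 µM) and thioflavin-T (10 µM final) at room temperature with continuous shaking for 36–48 h. Fluorescence (ex 440/em 490 nm) read every 3 min. Percent inhibition compared with Aβ + DMSO control, run in quadruplicate. Three independent experiments, mean ± SD, one-way ANOVA with Bonferroni test.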

Series [5] concerns SH-SY5Y. Nature of the series: Cytotoxicity against human SH-SY5Y cells at 20 uM incubated for 48 hrs […]. The series is classed as cell-based.
The test system of series [6] is HepG2. Nature of the series: Cytotoxicity against human HepG2 cells at 50 uM incubated for 48 hrs […]. As to conditions: hepg2, 48 h. The series is classed as cell-based.
In series [7] the target is T4, Amine oxidase [flavin-containing] A (Homo sapiens, UniProt P21397).
T4 sequence (P21397 whole entry): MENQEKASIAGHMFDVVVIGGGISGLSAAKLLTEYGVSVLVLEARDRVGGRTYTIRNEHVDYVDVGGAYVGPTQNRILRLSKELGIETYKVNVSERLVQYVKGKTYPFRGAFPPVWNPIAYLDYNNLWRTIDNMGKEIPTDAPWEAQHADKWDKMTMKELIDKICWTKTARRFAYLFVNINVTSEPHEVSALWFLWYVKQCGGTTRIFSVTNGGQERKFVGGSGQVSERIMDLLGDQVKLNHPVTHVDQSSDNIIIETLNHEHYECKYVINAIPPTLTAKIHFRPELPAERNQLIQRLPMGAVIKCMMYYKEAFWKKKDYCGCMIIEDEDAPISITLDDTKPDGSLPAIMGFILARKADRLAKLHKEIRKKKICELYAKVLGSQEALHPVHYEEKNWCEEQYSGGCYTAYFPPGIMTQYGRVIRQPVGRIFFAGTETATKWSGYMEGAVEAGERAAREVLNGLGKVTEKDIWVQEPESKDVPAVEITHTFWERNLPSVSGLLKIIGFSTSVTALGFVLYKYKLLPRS
Nature of the series: Inhibition of human recombinant microsomal MAO-A expressed in baculovirus-infected BTI-TN-5B1-4 cells assessed as inhibition of H2O2 production using p-tyramine as substrate preincubated for 15 mins followed by substrate addition by Amplex Red reagent based fluorescence analysis.

The target of series [8] is T2, Acetylcholinesterase. Nature of the series: Reversible inhibition of human AChE using acetylthiocholine iodide as substrate preincubated with enzyme at 10XIC50 for 30 mins followed by substrate addition and measured for 5 mins by Ellman's method. The note with it: time 35.0 min.
The target of series [9] is T3, Cholinesterase. Nature of the series: Reversible inhibition of human BuChE using butyrylthiocholine iodide as substrate preincubated with enzyme at 10XIC50 for 30 mins followed by substrate addition and measured for 5 mins by Ellman's method. The note with it: time 35.0 min.
Series [10] concerns the target T2, Acetylcholinesterase. Nature of the series: Non-time dependent inhibition of human AChE using acetylthiocholine iodide as substrate preincubated with enzyme for 15 to 60 mins followed by substrate addition by Ellman's method. The note with it: time 15-60 min.
The target in series [11] is T3, Cholinesterase. Nature of the series: Non-time dependent inhibition of human BuChE using butyrylthiocholine iodide as substrate preincubated with enzyme for 15 to 60 mins followed by substrate addition by Ellman's method. The note with it: time 15-60 min.
Series [12] deals with SH-SY5Y. Nature of the series: Neuroprotective activity against human SH-SY5Y cells assessed as reduction in amyloid beta(1 to 42)-induced cell death at 20 uM measured after 48 hrs by Annexin-V APC/7-AAD staining based flow cytometric analysis. The series is classed as functional. The method, boiled down:
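Aβ1-42 (5 µM) pre-aggregated 24 h at 37 °C in reduced-serum medium, with or without compound (20 µM). SH-SY5Y cells (2×10^4/well) treated the next day for 48 h, then washed in cold PBS and stained with 7-AAD (2 µg/mL, 10 min, room temperature). Percent 7-AAD-positive cells by flow cytometry, relative to control. At least two independent assays in duplicate; ANOVA with t-test.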
Background: A flow cytometer gives signals particle by particle.

Series [13] has as its target T1, Amine oxidase [flavin-containing] B. Nature of the series: Time dependent inhibition human recombinant microsomal MAO-B expressed in baculovirus-infected BTI-TN-5B1-4 cells assessed as inhibition of H2O2 production using p-tyramine as substrate preincubated with enzyme for 5 to 15 mins followed by substrate addition by Amplex Red reagent based fluorescence analysis. The note with it: time 5-15 min.

Series [14] deals with SH-SY5Y. Nature of the series: Reduction in amyloid beta (1 to 42) aggregates in human SH-SY5Y cells at 20 uM incubated for 48 hrs by DAPI stain based immunofluorescence staining analysis. The series is classed as functional, cell-based. In outline:
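SH-SY5Y cells on coverslips treated for 48 h with preincubated Aβ1-42 (5 µM) in reduced-serum medium, with or without compound (20 µM). Fixed in 5% formalin, permeabilized with 0.5% Tween 20 and blocked with 3% BSA. Stained with rabbit anti-amyloid fibril LOC antibody (1:1000, 2 h) and Alexa 488 secondary (1.5 h). DAPI-mounted and imaged by confocal microscopy (63× oil).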

The structures appear in SMILES notation. Counter-ions that a name gives are not always drawn. Active and inactive are the calls of the source. The calls are words filed in the database; no cut-off is given here.

T2 sequence (P22303 whole entry): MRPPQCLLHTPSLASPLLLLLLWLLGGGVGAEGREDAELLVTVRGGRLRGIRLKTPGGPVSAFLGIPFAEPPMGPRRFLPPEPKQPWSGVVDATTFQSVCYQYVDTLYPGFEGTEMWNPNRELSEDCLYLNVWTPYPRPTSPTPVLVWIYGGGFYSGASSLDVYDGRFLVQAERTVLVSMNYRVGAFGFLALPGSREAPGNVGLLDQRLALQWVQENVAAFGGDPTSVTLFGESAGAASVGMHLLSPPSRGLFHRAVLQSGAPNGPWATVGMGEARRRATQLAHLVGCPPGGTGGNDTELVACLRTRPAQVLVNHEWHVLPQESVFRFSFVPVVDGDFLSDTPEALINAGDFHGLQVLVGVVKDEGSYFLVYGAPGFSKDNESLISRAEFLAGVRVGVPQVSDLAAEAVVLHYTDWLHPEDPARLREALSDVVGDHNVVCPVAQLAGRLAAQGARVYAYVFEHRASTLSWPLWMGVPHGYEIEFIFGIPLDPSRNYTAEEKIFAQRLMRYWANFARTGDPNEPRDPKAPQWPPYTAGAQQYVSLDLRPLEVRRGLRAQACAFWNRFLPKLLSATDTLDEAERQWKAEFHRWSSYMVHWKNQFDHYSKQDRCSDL
T3 sequence (P06276 whole entry): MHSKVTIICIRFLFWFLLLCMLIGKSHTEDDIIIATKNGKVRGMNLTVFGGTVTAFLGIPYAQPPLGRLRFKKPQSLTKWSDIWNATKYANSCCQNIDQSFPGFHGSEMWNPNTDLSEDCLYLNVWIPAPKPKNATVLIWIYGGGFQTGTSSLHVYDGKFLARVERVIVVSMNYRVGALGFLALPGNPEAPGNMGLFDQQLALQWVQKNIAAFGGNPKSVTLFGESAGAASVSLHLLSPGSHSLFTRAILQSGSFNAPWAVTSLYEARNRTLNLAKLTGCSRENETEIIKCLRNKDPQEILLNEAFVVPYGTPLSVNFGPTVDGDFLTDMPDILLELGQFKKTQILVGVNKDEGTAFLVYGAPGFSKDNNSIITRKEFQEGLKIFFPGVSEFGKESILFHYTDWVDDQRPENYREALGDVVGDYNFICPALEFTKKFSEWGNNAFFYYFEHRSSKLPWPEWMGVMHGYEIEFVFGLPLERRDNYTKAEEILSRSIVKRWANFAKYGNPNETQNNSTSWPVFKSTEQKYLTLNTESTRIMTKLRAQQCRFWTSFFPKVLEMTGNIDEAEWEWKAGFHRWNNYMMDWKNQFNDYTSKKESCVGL

On to `CC(C)c1ccc(NC(=O)OCC2CCN(Cc3ccccc3)CC2)cc1`, for which the concentration for half-maximal inhibition (IC50) (commonly the point on the concentration scale where inhibition reaches its midpoint) was above 100 µM in series [1], 2.25 µM in series [2], 0.809 µM in series [3] and above 100 µM in [7]. For the same compound, in [4], the inhibition (in general, the relative decrease from the control value, in per cent) is below 20%. The Activity result in series [5] and in series [6] was “Non-Toxic” each time. Also, the inhibition entry in series [8], in series [9], in series [10] and in series [11] was “Active” throughout.
As for `O=C(Nc1ccccc1)OCC1CCN(Cc2ccccc2)CC1`, the IC50 in series [1] is 26.1 µM; in series [2], 7.31 µM; in series [3] it was 0.555 µM; in [7], above 100 µM. In addition, the inhibition in series [4] was below 20%. For the same compound, the Activity result in series [5] and in series [6] was “Non-Toxic” each time. Besides, in [12], the result was Active. Moreover, the inhibition result in series [8], in series [9], in series [10] and in [11] was “Active” throughout. The “inhibition (INH)” value in series [13] is on record as “Not Active”. Further, in series [14], the inhibition entry is “inactive”.
`C#CCN[C@@H]1CCc2ccccc21` [RASAGILINE MESYLATE]: the IC50 in series [2] and in series [3] was above 100 µM throughout. In addition, in series [4], the inhibition was below 20%.
For `CCN(C)C(=O)Oc1cccc([C@H](C)N(C)C)c1` [RIVASTIGMINE TARTRATE], the 50% inhibitory concentration (IC50) in [1] is above 100 µM. Further, the inhibition in series [4] is below 20%.
As to `O=C(Nc1ccccc1)OC1CCCN(C2Cc3ccccc3C2)C1` (stereo not drawn), the 50% inhibitory concentration (IC50) in [1] was above 100 µM; in series [2], above 100 µM; in series [3], 0.0645 µM; in series [7], above 100 µM. The inhibition in series [4] was below 20%. The Activity result in series [5] and in series [6] was “Non-Toxic” throughout. The inhibition result in [8], in [9], in series [10] and in series [11] was “Active” each time.
Take `C#CCN1CCC(OC(=O)Nc2ccc(C(C)C)cc2)CC1`: the IC50 in [1] is 0.178 µM; in series [2], above 100 µM; in [3], above 100 µM; in series [7], above 100 µM. Further, the inhibition in [4] was found to be 25.7%. In addition, the Activity entry in series [5] and in [6] was “Non-Toxic” in each case. In series [12], the result was Active. The “inhibition (INH)” value in series [13] is reported as “Active”. The inhibition entry in series [14] was “Active”.
Consider `Oc1ccc(/C=C/c2cc(O)cc(O)c2)cc1`, for which the inhibition in series [4] was 86.6%.
Still for that read-out and setting: then `COc1cc2c(cc1OC)C(=O)C(CC1CCN(Cc3ccccc3)CC1)C2` (stereo not drawn), with below 20%.
Regarding `CCN(C)C(=O)OCC1CCN(C2Cc3ccccc3C2)CC1`, the IC50 is above 100 µM in [1], above 100 µM in series [2], 4.46 µM in [3] and above 100 µM in [7].
As for `C#CCN1CCCC(CO)C1` (stereo not drawn), the half-maximal inhibitory concentration (IC50) in [1], in series [2], in series [3] and in series [7] was above 100 µM each time.
Take `CC(C)c1ccc(NC(=O)OC2CCCN(C3Cc4ccccc4C3)C2)cc1` (stereo not drawn): the half-maximal inhibitory concentration (IC50) in series [1] is above 100 µM; in series [2] it was 7.91 µM; in series [3] it was above 100 µM; in series [7], above 100 µM.
For `CCN(C)C(=O)OC1CCCN(C2Cc3ccccc3C2)C1` (stereo not drawn), the IC50 in series [1] was above 100 µM; in series [2] it was above 100 µM; in [3], 9.69 µM; in series [7], above 100 µM.
In the case of `CCN(C)C(=O)OC1CCN(Cc2ccccc2)CC1`, the IC50 in series [1], in series [2], in [3] and in series [7] was above 100 µM in each case.
